Results from different studies.
Each line is one published result; the experiments were not run side by side.
Observed: enzyme activity
Action: inhibitor
COQ8B: Atypical kinase COQ8B, mitochondrial (COQ8B, Homo sapiens, UniProt Q96D53)
ACVR2B: Activin receptor type-2B (ACVR2B, Homo sapiens, UniProt Q13705)
murC: UDP-N-acetylmuramate--L-alanine ligase (murC, Escherichia coli K-12, UniProt P17952)
BMP2K: BMP-2-inducible protein kinase (BMP2K, Homo sapiens, UniProt Q9NSY1)

Structure (SMILES) | target | test | setting | remaining activity
Cc1ccc(C(=O)Nc2ccc(CN3CCN(C)CC3)c(C(F)(F)F)c2)cc1C#Cc1cnc2cccnn12 | COQ8B |  | 23.5 nM | 89%
CC(C)(C)c1nc(-c2cccc(NS(=O)(=O)c3c(F)cccc3F)c2F)c(-c2ccnc(N)n2)s1 | ACVR2B | radiometric | 1 µM | 46%
O=[N+]([O-])c1cccc(S(=O)(=O)Oc2ccccc2C=NNS(=O)(=O)c2ccc3ccccc3c2)c1 | murC | absorbance | 50 µM | 65%
NS(=O)(=O)c1ccc(CNc2nc(Nc3cccc(CN4CCOCC4)c3)ncc2C2CC2)cc1 | BMP2K | radiometric | 1 µM | 68%
Nc1ncnc2occ(-c3ccc(NC(=O)Nc4cc(C(F)(F)F)ccc4F)cc3)c12 | COQ8B |  | 20 µM | 24%
O=[N+]([O-])c1ccccc1S(=O)(=O)Oc1ccccc1C=NNS(=O)(=O)c1ccc2ccccc2c1 | murC | absorbance | 50 µM | 55%
Cc1nn(CC(F)(F)F)cc1Nc1nccc(NCc2ccc(S(N)(=O)=O)cc2)n1 | BMP2K | radiometric | 1 µM | 86%
CC(C)(C)c1nc2c(s1)c1nc(N)ncc1c1ccc(NS(=O)(=O)c3c(F)cccc3F)c(F)c12 | ACVR2B | radiometric | 1 µM | 88%
COc1cc(Cl)c(C(=O)N[C@@H](CN[C@H]2CC[C@@H](N)CC2)Cc2ccc(C#N)cc2)cc1-c1ccc(CN[C@H](C)c2ccc(C)cc2)o1 | MAPK/MAK/MRK overlapping kinase (MOK, Homo sapiens, UniProt Q9UQ07) |  | 1 µM | 102%
Cc1nn(CC(F)(F)F)cc1Nc1nccc(NCCc2cnc[nH]2)n1 | BMP2K | radiometric | 1 µM | 104%
O=[N+]([O-])c1cccc(COc2cccc(C=NNS(=O)(=O)c3ccc4ccccc4c3)c2)c1 | murC | absorbance | 50 µM | 58%
Brc1cnc(Nc2cccc(CN3CCOCC3)c2)nc1NCCc1c[nH]cn1 | BMP2K | radiometric | 1 µM | 1%
O=[N+]([O-])c1ccc(S(=O)(=O)Oc2ccccc2C=NNS(=O)(=O)c2ccc3ccccc3c2)cc1 | murC | absorbance | 100 µM | 75%
CCCOc1ccc(OC)c(F)c1C(=O)c1ccc(C(=O)N[C@@H]2CNC[C@H]2NC(=O)c2ccc3[nH]ncc3c2)cc1 | Rho-associated protein kinase 2 (ROCK2, Homo sapiens, UniProt O75116) |  | 50 nM | 38%
O=C(Nc1ccccc1C=NNS(=O)(=O)c1ccc2ccccc2c1)c1cc([N+](=O)[O-])cc([N+](=O)[O-])c1 | murC | absorbance | 100 µM | 51%
Cc1nn(CC(F)(F)F)cc1Nc1nccc(NCCCNC(=O)C2CCC2)n1 | BMP2K | radiometric | 1 µM | 101%
